Activity calls are given as the source filed them. The calls are words filed in the database; no cut-off is given here.
Each compound was assayed against Human immunodeficiency virus type 1 reverse transcriptase (Human immunodeficiency virus 1) (UniProt Q72547) (assay: Inhibition of HIV1 reverse transcriptase upto 100 uM by ELISA).
How it was run: (§1)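 Recombinant HIV-1 RT, non-radioactive ELISA. Oligo(dT) attached through its 5'-phosphate to the plate acts as primer on a poly(A) template (10 µg/ml). Read-out by streptavidin-alkaline phosphatase with PNPP.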

| Activity | SMILES |
| --- | --- |
| inactive | CCOCn1c(C)c(CN(C)c2ccccc2)c(=O)[nH]c1=O |
| inactive | CCOCn1c(C)c(CNC2CCCCC2)c(=O)[nH]c1=O |
| inactive | Cc1c(CNc2ccccc2[N+](=O)[O-])c(=O)[nH]c(=O)n1COCc1ccccc1 |
| inactive | CCOCn1c(C)c(CNc2c(C)cccc2C)c(=O)[nH]c1=O |
| inactive | CCOCn1c(C)c(CNc2cccc([N+](=O)[O-])c2)c(=O)[nH]c1=O |
| inactive | CCOCn1c(C)c(CNc2ccc([N+](=O)[O-])cc2)c(=O)[nH]c1=O |
| inactive | CCOCn1c(C)c(CNc2ccc(C)cc2)c(=O)[nH]c1=O |
| inactive | Cc1c(CNc2ccc([N+](=O)[O-])cc2)c(=O)[nH]c(=O)n1COCc1ccccc1 |
| inactive | CCOCn1c(C)c(CNc2c(Cl)cc(Cl)cc2Cl)c(=O)[nH]c1=O |
| inactive | Cc1c(CNc2cccc([N+](=O)[O-])c2)c(=O)[nH]c(=O)n1COCc1ccccc1 |
| inactive | Cc1c(CNc2c(Cl)cc(Cl)cc2Cl)c(=O)[nH]c(=O)n1COCc1ccccc1 |
| inactive | CCOCn1c(C)c(CNc2cccc3ccccc23)c(=O)[nH]c1=O |

| SMILES | Activity |
| --- | --- |
| CCOCn1c(C)c(CNc2ncccn2)c(=O)[nH]c1=O | inactive |

These compounds were tested against Human immunodeficiency virus type 1 reverse transcriptase (Human immunodeficiency virus 1, UniProt Q72547) (assay: Inhibition of HIV1 reverse transcriptase by ELISA).
How it was run: as §1

| IC50 [µM] | SMILES |
| --- | --- |
| 26.2 | CCOCn1c(C)c(CNc2cc(C)ccc2C)c(=O)[nH]c1=O |
| 5.09 | Cc1c(CNC2CCCCC2)c(=O)[nH]c(=O)n1COCc1ccccc1 |
| > 100 | Cc1c(CNc2cc(Cl)c(Cl)cc2Cl)c(=O)[nH]c(=O)n1COCc1ccccc1 |
| 0.82 | CCOCn1c(C)c(CNc2cc(Cl)c(Cl)cc2Cl)c(=O)[nH]c1=O |
| > 100 | CCOCn1c(C)c(CNc2ccccc2[N+](=O)[O-])c(=O)[nH]c1=O |
| 13.8 | Cc1ccc(NCc2c(C)n(COCc3ccccc3)c(=O)[nH]c2=O)cc1 |
| 3.49 | Cc1c(CN(C)c2ccccc2)c(=O)[nH]c(=O)n1COCc1ccccc1 |

| SMILES | IC50 [µM] |
| --- | --- |
| CCOCn1c(C)c(CNc2ccccn2)c(=O)[nH]c1=O | 54.7 |
